According to ChEMBL document CHEMBL4673343, “Lythrum salicaria Ellagitannins Stimulate IPEC-J2 Cells Monolayer Formation and Inhibit Enteropathogenic Escherichia coli Growth and Adhesion” (J Nat Prod, 2020):
Calls of active or inactive are those of the source. The rule behind the calls is not given here.

What was measured:
IPEC-J2 [1] = assay: Induction of claudin-4 protein expression in porcine IPEC-J2 cells at 20 uM after 6 days by Western blot analysis; type: functional, cell-based; conditions: Sus scrofa domesticus, time 6.0 day
Procedure, shortened: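 Inserts were treated apically with 20 μM from day 7, with medium renewed at day 10. At day 13 cells were lysed and protein equalized by BCA, then run on SDS–PAGE and transferred to nitrocellulose. Blots were probed with mouse anti-claudin 4 and an HRP secondary and detected by ECL. Band intensity was normalized to β-actin and expressed as fold over PBS control.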

IPEC-J2 [2] = assay: Induction of porcine IPEC-J2 cells monolayer development assessed as increase in transepithelial electrical resistance at 20 uM after 6 days by voltammetric method; type: functional, cell-based; conditions: Sus scrofa domesticus, time 6.0 day
Procedure, shortened: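 IPEC-J2 cells were seeded at 5 × 10^5/insert (0.4 μm PET) and cultured until TEER exceeded 1 kΩ cm2 (day 7). Apical medium was then replaced with 20 μM compound or PBS and renewed at day 10, with basolateral medium changed in parallel. TEER was read with an EVOM2 chopstick electrode at days 10 and 13. Mann–Whitney test versus PBS.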

SMILES: O=C(O[C@@H]1COC(=O)c2cc(O)c(O)c(O)c2-c2c(cc(O)c(O)c2O)C(=O)O[C@H]1[C@@H]1OC(=O)c2cc(O)c(O)c(O)c2-c2c(O)c(O)c(O)c3c2C(=O)O[C@H]1[C@@H]3O)c1cc(O)c(O)c(O)c1Oc1cc2c(c(O)c1O)-c1c(cc(O)c(O)c1O)C(=O)OC[C@H]1OC(=O)c3cc(O)c(O)c(O)c3-c3c(O)c(O)c(O)c4c3C(=O)O[C@H]([C@H]3OC(=O)c5c-4c(O)c(O)c(O)c5[C@@H]3O)[C@@H]1OC2=O
- Activity (IPEC-J2 [1]): Active
- Activity (IPEC-J2 [2]): Active

SMILES: O=C(O[C@@H]1COC(=O)c2cc(O)c(O)c(O)c2-c2c(cc(O)c(O)c2O)C(=O)O[C@H]1[C@@H]1OC(=O)c2cc(O)c(O)c(O)c2-c2c(O)c(O)c(O)c3c2C(=O)O[C@H]1[C@H]3O)c1cc(O)c(O)c(O)c1Oc1cc2c(c(O)c1O)-c1c(cc(O)c(O)c1O)C(=O)OC[C@H]1OC(=O)c3cc(O)c(O)c(O)c3-c3c(O)c(O)c(O)c4c3C(=O)O[C@H]([C@H]3OC(=O)c5c-4c(O)c(O)c(O)c5[C@@H]3O)[C@@H]1OC2=O
- Activity (IPEC-J2 [1]): Active
- Activity (IPEC-J2 [2]): Active

SMILES: O=C1OC[C@H]2OC(=O)c3cc(O)c(O)c(O)c3-c3c(O)c(O)c(O)c4c3C(=O)O[C@H]([C@H]3OC(=O)c5c-4c(O)c(O)c(O)c5[C@@H]3O)[C@@H]2OC(=O)c2cc(O)c(O)c(O)c2-c2c1cc(O)c(O)c2O
- Activity (IPEC-J2 [2]): Active
